# Experiment: Toxicity liver stage against HepG2, at 10uM
# Assay type: cell-based
# Parameters: test concentration 10 uM, cell line HepG2-A16-CD81EGFP
# Conditions: human, HepG2-A16-CD81EGFP cells; read-out: INHIBITION
# How it was run: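 Uninfected HepG2-A16-CD81EGFP cells, 3 × 10^3 per well, 1536-well, plated on prespotted compound at 10 μM final, parasite-free screening media added to match infected plates; puromycin 10 μM positive, DMSO 0.5% negative; run in parallel with 48 h PbLuc assay at 37 °C, 5% CO2; viability by CellTiter-Glo luminescence, normalized to controls.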
row,Structure (SMILES),cytotoxicity at 10 µM [%]
1,Cc1cc(C2CCCN(CCc3ccccn3)C2)n[nH]1 (stereo unspecified),-10.4
2,Cc1cc(N(Cc2cccs2)C2CC2)n2nc(C(F)(F)F)nc2n1,-2.1
3,CN(CC1(O)CCCCC1)C1CCCN(Cc2noc(C3CC3)n2)C1 (stereo unspecified),-17.3
4,COc1ccc(-c2nc(CN3CCc4c(ncn4C)C3)cs2)cc1,3
5,O=C(C1CC2(CCNCC2)CN1)N1CCN(c2ccccc2)CC1 (stereo unspecified),-8.6
6,Cn1cc(CN2CCC3(CCC(C(=O)NCC4CC4)C3)CC2)cn1 (stereo unspecified),3.47
7,CS(=O)(=O)N1CCC2(CCCN(Cc3ccccn3)C2)C1 (stereo unspecified),-148
8,NC(=O)CN(CC(N)=O)Cc1cccc(Oc2ccccc2)c1,-5.05
9,COCCNC(=O)CN1CCN(c2nc3cc(C)ccc3o2)CC1,5.75
10,O=C(c1cc(Cl)c[nH]1)N(CCCO)Cc1cccnc1,7.48
11,CCS(=O)(=O)c1ccccc1N1CCC(NC(=O)c2ccc[nH]2)CC1,-8.26
12,O=c1c2c[nH]c(N3CCCC3)nc-2cn1C1CCS(=O)(=O)C1 (stereo unspecified),1.09
13,O[C@H]1[C@H](n2cc(-c3ccccn3)nn2)c2ccccc2C12CCNCC2,-11.5
14,O=C(Cn1nc(Br)nc1Br)N1CCCCC1,-4.38
15,CN1CCN(C(=O)[C@H]2C[C@@H]3CCN(c4ncc(F)cn4)C[C@@H]3O2)CC1,-6.69
16,Cc1nc2cc(C(=O)N3C[C@@H](C(=O)O)[C@H](C4CC4)C3)ccc2[nH]1,-12.1
17,O=C(NCCN1CCCCC1)C(c1ccccc1)N1CCCC1 (stereo unspecified),-1.46
18,CN1Cc2c(C(=O)N3CCOCC3)ncn2-c2ccccc2S1(=O)=O,-1.58
19,CCCOC1CCCN(C(=O)c2[nH]nc(C)c2Br)C1 (stereo unspecified),0.595
20,CCCC(=O)N1CCc2nc3cc(OC)c(OC)cc3c(=O)n2CC1,-13.2
21,CCc1sc(C(=O)Nc2cnn(CCN(C)C)c2)cc1C,7.9
22,Cc1nc(C)c(CN2CCOC[C@H](Oc3ccccc3)C2)s1,7.53
23,O=S(=O)(NCCNc1ccc(-n2cccc2)nn1)c1cccs1,-12.3

row,Structure (SMILES),cytotoxicity at 10 µM [%]
1,CSC(C)C(=O)N1CCCN(Cc2nccn2C)CC1 (stereo unspecified),-11.6
2,Cc1n[nH]c(C)c1CCc1nc(C2CC2)n[nH]1,-12
3,Cn1ccnc1C(=O)NC[C@H]1OC[C@@H]2CCN(S(C)(=O)=O)C[C@@H]21,-101
4,CN1CCC(c2cncc(Cl)n2)CC1,0.752
5,CCn1cc(CN2CCCN(C(=O)c3c(C)oc(C)c3C)CC2)cn1,-8.89
6,CCn1cc(CN(C)c2nc(C)c3ccc(S(C)(=O)=O)cc3n2)cn1,48.8
7,COc1ccc(C2CCCN2C(=O)c2ccc(=O)n(C)c2)cc1OC (stereo unspecified),11.3
8,O=C(NCC(F)F)N1CCC(n2ccc(C(F)(F)F)n2)CC1,-10.2
9,CC(C)c1noc(CN(Cc2cccnc2)C2CN3CCC2CC3)n1 (stereo unspecified),17.2
10,Cc1cccc(N2Cc3c(NC4CCCC4)ncnc3N(C)CC2=O)c1,10.3
11,COCCOc1ccnc(-c2noc([C@@H]3CCCN3C3CCC3)n2)c1,-8.46
12,O=C1CC2(CCN(C(=O)c3ccncc3)CC2)Oc2c(Cl)cc(Cl)cc21,5.17
13,CN1CCN(S(=O)(=O)c2ccc(Sc3nccn3C)nc2)CC1,10.2
14,Cc1nc(C(=O)N2CCOC(Cc3ccc(F)cc3)C2)co1 (stereo unspecified),-1.39
15,Cc1cc(C)c(CNC(=O)NCC2CCCOC2)c(=O)[nH]1 (stereo unspecified),-8.19
16,CS(=O)(=O)c1ccc(-c2ccccc2C(=O)O)cc1,0.238
17,O=C(c1ccc(S(=O)(=O)NCCc2ccncc2)cc1)N1CCCC1,1.67
18,Cc1ccc(C(=O)N2CCn3c(COCC4CC4)cnc3C2C)s1 (stereo unspecified),5.14
19,CC(C)C[C@H](N)C(=O)N1CCSc2ccccc2C1,0.318
20,CN(CC(=O)Nc1ccc(Br)cn1)C(=O)Cc1ccc(O)cc1,-0.0241
21,CC(=O)N1CCN(CCNS(=O)(=O)c2ccc(C)c(F)c2)CC1,-1.84
22,Cn1cnc(S(=O)(=O)N2CCO[C@H]3[C@H](OCC4CC4)CC[C@@H]32)c1,8.31
23,CCC1CCCN(C(=O)Cc2csc(-c3ncccn3)n2)C1 (stereo unspecified),-5.15

row,Structure (SMILES),cytotoxicity at 10 µM [%]
1,COCC(=O)NCCCn1nc2ccccn2c1=O,11.8
2,CCC1(C(=O)O)CCCN(C(=O)c2ccc(N3CCN(C)CC3)cc2)C1 (stereo unspecified),-2.35
3,CC(C)n1cnnc1CNC(=O)c1cnn(-c2ccccc2)c1,11.9
4,CCn1cc(Cl)c(C(=O)NCCCO)n1,6.42
5,CCOc1cccc(C(C)NC(=O)N2CCC(C(N)=O)CC2)c1 (stereo unspecified),-2.95
6,Cc1nc(Oc2ccccc2F)sc1C(=O)O,-11.2
7,CC(CN(C)C(=O)c1cn(C)nc1-c1ccc(F)cc1F)C(=O)O (stereo unspecified),0.184
8,CCC(CC)c1cc(CNC(=O)N2CCOCC2CC)on1 (stereo unspecified),-5.59
9,CO[C@H]1CC[C@H]2[C@H]1OCCN2CCOCc1ccccc1,-114
10,CCOc1cccc(CNc2ccccc2C(F)(F)F)c1O,-4.17
11,CC(CNCc1ccc(Br)cc1)Oc1ccccn1 (stereo unspecified),5.36
12,COc1nc2c(cc1C(=O)NCCc1nc3c(s1)CCC3)CCC2,5.05
13,CN(C)C1CCCN(C(=O)NCCNC(=O)C2CCCC2)C1 (stereo unspecified),-7.4
14,CC(NCC(=O)N1CCc2sccc2C1)c1ccccc1F (stereo unspecified),1.8
15,O=C1C(Sc2nnnn2C2CC2)CCN1c1ccccc1F (stereo unspecified),4.05
16,CCC(C)(CC(=O)OC)NCc1noc(C)n1 (stereo unspecified),-4.39
17,CCc1nc(C2CCCN2CCCS(N)(=O)=O)no1 (stereo unspecified),-6.66
18,O=C(c1ccc2ccccc2c1)C1CCCN(C(=O)Cn2cncn2)C1 (stereo unspecified),2.6
19,CC(C)N1CCN(C(=O)c2csc3nc(-c4ccc(Cl)cc4)cn23)CC1,1.98
20,CC(C)Cc1nc(NC(=O)c2cc(-c3cccnc3)n[nH]2)n[nH]1,2.34
21,N#CC1(C(=O)NCC2CCC3(CCNCC3)O2)CC1 (stereo unspecified),-5.22
22,O=C(CCCc1nnc(-c2ccccc2)o1)N1CCC1,-3.41
23,CCN(CC)C(=O)Cn1nc(C(C)C)c2cnn(C(C)(C)C)c2c1=O,0.703

row,Structure (SMILES),cytotoxicity at 10 µM [%]
1,O=C(O)[C@]12CCCN(Cc3ccsc3)C[C@H]1CN(c1ncccn1)C2,-144
2,CCc1cc(=O)[nH]c(SCc2ccccn2)n1,-0.543
3,CSc1ccccc1C(C(=O)O)N(C)CC1CCOCC1 (stereo unspecified),4.93
4,CC1CCN(S(=O)(=O)NCC2CCOc3ccccc3C2)CC1 (stereo unspecified),-1.25
5,COc1c(CNCCNC(=O)c2ccco2)c(C)nn1C,-5.92
6,CC(=O)N1CCCN(C(=O)c2cnn(C(C)(C)C)c2C)CC1,2.89
7,O=C(NCC1CCS(=O)(=O)C1)c1ccc2cccc(Cl)c2n1 (stereo unspecified),-10.1
8,CCCN(CCC)S(=O)(=O)c1cc(NC(C)=O)ccc1C,-148
9,Cc1nc(O)cc(C2CCCN2CCO)n1 (stereo unspecified),-14.5
10,O=C(c1ccn(-c2cccc(F)c2)n1)N1CCN(CC2CC2)CC1,-7.54
11,Cc1cscc1C(=O)Nc1cc(CSCCO)ccn1,-25.5
12,CCn1cc(CN2CCCN(C(=O)c3ccc(C)nc3)CC2)cn1,-10.4
13,COc1ccc(CN2CCC3(CC2)CCN(CCN(C)C)C3=O)cc1,-4.25
14,O=C(O)CN1CCC(c2ccccc2)CC1,1.73
15,O=C(C1CC(=O)N(C2CC2)C1)N1CCC(Oc2ccccc2Cl)CC1 (stereo unspecified),-7.54
16,O=S1(=O)[C@@H](c2ccccc2)[C@H](CO)CN1c1ccccc1,-5.41
17,C[C@H](NC(=O)C1CC1)c1nc2cc(-c3ccc(F)cc3)ncn2n1,-23
18,O=C(c1cnc2n1CCN(Cc1ccccc1)C2)N1CCCC1,-73.9
19,CCC(=O)N1CCC2(C=C(C(=O)N(C)C)c3ccccc32)CC1,-87.3
20,Cc1nc(CN2C(=O)COC3(CCN(C(N)=O)CC3)C2C)cs1 (stereo unspecified),-130
21,Cc1cc(NCCNc2cccnc2)nc(N)n1,-5.86
22,CCN1CC(C(=O)N2CC(Oc3ccccc3Cl)C2)CC1=O (stereo unspecified),-2.83
23,NC(=O)c1cc2c(nc1N1C[C@H]3OC(=O)N(C4CCCC4)[C@H]3C1)CCC2,2.24

row,Structure (SMILES),cytotoxicity at 10 µM [%]
1,O=C(CN1C(=O)CCC1=O)NCc1cc(C2CC2)n(C2CCCC2)n1,1.74
2,Cc1[nH]ccc1C(=O)N(Cc1ccc(O)cc1)CC1CC1,6.99
3,O=C(c1ccc(S(=O)(=O)NCc2ccncc2)cc1)N1CCNCC1,2.3
4,CN(CCC(F)(F)F)C(=O)[C@H]1CSCN1C(=O)OC(C)(C)C,-9.39
5,CC(=O)N1CCOCC2(CCCNC2)C1 (stereo unspecified),0.081
6,Cc1ncsc1C(=O)NCCSCCCO,-11.3
7,COCCN1CC2(CCN(C(=O)c3ccno3)CC2)c2ccccc21,0.729
8,Cc1ccc2c(c1)nc1n2[C@@H](CNC(=O)c2ccccn2)COC1,7.82
9,CN(CC(=O)N1CCCC1c1cnn(C)c1)c1ccc(Cl)cn1 (stereo unspecified),-6.14
10,CN1CCC2(COCc3cnc(N4CCOCC4)nc32)C1 (stereo unspecified),-6.13
11,Cc1nnc(SCCNC(=O)c2cc(S(N)(=O)=O)ccc2F)s1,-1.4
12,CC(C)(C)c1n[nH]c(C2CN(CC3CCC3)CCO2)n1 (stereo unspecified),9.15
13,COc1cnc(N2CCC(Oc3ccccc3OC)(C(=O)O)CC2)nc1,-13.5
14,O=C1CC(N(C(=O)c2ccc(Cl)c(Cl)c2)C2CC2)C(=O)N1 (stereo unspecified),0.0791
15,Cc1cc(Br)oc1C(=O)N1CCN(CC(N)=O)CC1,0.658
16,CN(Cc1ccco1)C[C@H]1OC[C@@H]2CCN(Cc3ccccn3)C[C@@H]21,-3.22
17,CCOc1ccccc1NC(C)C(=O)N(C)Cc1cccc(F)c1 (stereo unspecified),12.1
18,CC(C)C(=O)NCC(=O)N(C)C1CCCN(CCc2ccccc2)C1 (stereo unspecified),-16.9
19,CN(C)c1nccc(C2CN(S(C)(=O)=O)C2)n1,6.95

# Source: ChEMBL document CHEMBL4513216, “Probing the Open Global Health Chemical Diversity Library for Multistage-Active Starting Points for Next-Generation Antimalarials” (ACS Infect Dis, 2020)
